Source: article PMC8358665 (Chembiochem : a European journal of chemical biology, 2021)

Assays:
Format in all cases: cell-based
VCaP_NED = assay: Western blotting of protein expression during NED; conditions: 10 μM, 48 hours
Outline: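 Neuroendocrine-differentiated cells were treated for 48 h with DMSO, 10 μM GSK343 (an EZH2 inhibitor) or 10 μM test compound. Parental cells treated with DMSO served as the reference. Whole-cell lysates were extracted and analysed by western blotting. Data are from n=3 biological replicates, shown with SEM, and compared by two-tailed Student's t-test.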

LNCaP_NED cells = assay: Cell proliferation
Outline: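 LNCaP cells were cultured in charcoal-stripped serum (androgen- and steroid-depleted) media to induce neuroendocrine differentiation (LNCaP_NED). NED cells were then exposed to the test compound and/or the AR antagonist enzalutamide for 4 days, and cell proliferation was measured. DMSO served as the negative control.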

LNCaP cells = assay: Cell proliferation

Row | SMILES | CBX2 protein expression (VCaP_NED) | H3K27me3 levels (global) (VCaP_NED) | AR protein expression (VCaP_NED; compared to DMSO) | ENO2 and N-Myc protein expression (VCaP_NED; compared to DMSO) | cell proliferation with AR antagonist (LNCaP_NED cells) | cell proliferation with AR antagonist (LNCaP cells)
1 | CCCc1cc(C)[nH]c(=O)c1CNC(=O)c1cc(-c2ccnc(N3CCN(C)CC3)c2)cc2c1cnn2C(C)C [GSK343] | decrease in CBX2 expression | reduces H3K27me3 levels | increase AR | decrease ENO2 and N-Myc expression | – | –
2 | CNC(=O)c1ccc(N2C(=S)N(c3ccc(C#N)c(C(F)(F)F)c3)C(=O)C2(C)C)cc1F [enzalutamide] | – | – | – | – | no further decrease in proliferation | highly decreased proliferation
